Measured values taken from ChEMBL document CHEMBL1126624, “Design, synthesis, and pharmacology of 3-substituted sodium azulene-1-sulfonates and related compounds: non-prostanoid thromboxane A2 receptor antagonists” (J Med Chem, 1993).

Legend:
[1] = species on record: Rattus norvegicus; test: Inhibition of U-46619 (3x10E-8 M) induced contraction in rat thoracic aorta; format: functional, organism-based
In short: (§1)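 Aortic rings were held under 1.0 g resting tension and gassed with 95% O₂/5% CO₂. After 1 h equilibration, 3×10⁻⁸ M U-46619 was added; once tension stabilised, compound was added cumulatively. The concentration giving 50% relaxation of the maximal U-46619 tension was derived by regression. Values are mean ± SEM from three dose groups of four preparations.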

[2] = species on record: Oryctolagus cuniculus; test: Compound was tested for agonist activity on rabbit PRP; format: functional
In short: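 Rabbit platelet-rich plasma was exposed to compound alone at 10⁻⁴ M to test for partial agonism. Response is expressed relative to the response to 0.1 μM U-46619, which is set at 100.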

[3] = species on record: Oryctolagus cuniculus; test: Compound was tested for agonist activity on rabbit aorta; format: functional
In short: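 Rabbit aortic strips were exposed to compound alone at 10⁻⁵ M to test for partial agonism. Tension is expressed relative to the response to 40 mM KCl, which is set at 100.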

[4] = tested on: Thromboxane A2 receptor (Oryctolagus cuniculus); test: Selectivity index for the TXA2 t-receptor was the difference between the IC50 values in the aggregation and contraction assay
[5] = Selectivity index for the difference between the IC50 values in the aggregation and contraction assay; format: functional
In short: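 Index compares IC₅₀ values from U-46619-induced rabbit aorta contraction with those from rabbit platelet-rich plasma aggregation. For aggregation, citrated carotid blood from male New Zealand rabbits (2.0–2.5 kg) gave PRP. PRP was pre-warmed 2 min at 37 °C, given compound for 2 min, then U-46619, with turbidimetric read-out. Each IC₅₀ is mean ± SEM by regression, from three dose groups of four preparations.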

[6] = species on record: Homo sapiens; test: Effect on TXB2 formation of human platelets; format: functional, organism-based
In short: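 Washed human platelets were sonicated in 50 mM phosphate buffer (pH 7.4) with 1 mM EDTA. They were preincubated with compound and 1 mM GSH for 5 min at 37 °C, then given [1-¹⁴C]arachidonic acid for 5 min. Eicosanoids were extracted and separated by TLC, and TXB₂ radioactivity was counted. IC₅₀ was derived by regression.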

[7] = species on record: Oryctolagus cuniculus; test: Displacement of specific binding of [3H]SQ-29,548 to rabbit gel-filtered platelets; format: functional
[8] = species on record: Rattus norvegicus; test: Compound was tested for the inhibition U-46619 (3 x10 E -8 M) induced contraction against in rat thoracic aorta; format: functional, organism-based; in short: as §1
[9] = Rattus norvegicus, Thoracic aorta

Row | SMILES | IC50 [1, 9] | further results
1 | CC(C)c1ccc2c(CC/C=C/CCNS(=O)(=O)c3ccccc3)cc(C(=O)O)c-2cc1 (stereo in doubt; 40) | – | IC50 [1]: 0.46 µM
2 | COc1ccccc2c(S(=O)(=O)NCCc3ccc(OCC(=O)O)cc3)cc(C)c1-2 | 190 µM | –
3 | O=C(O)c1cc(CCCCCCCCNS(=O)(=O)c2ccccc2)c2cccccc1-2 | 0.038 µM | –
4 | CCc1cc(S(=O)(=O)NCCc2ccc(OCC(=O)O)cc2)c2cccccc1-2 | 56 µM | –
5 | CCCc1cc(S(=O)(=O)NCCc2ccc(OCC(=O)O)cc2)c2cc(C(C)C)cccc1-2 | 45 µM | –
6 | COc1ccc(S(=O)(=O)NCCCCc2cc(C(=O)O)c3ccc(C(C)C)ccc2-3)cc1 | 0.16 µM | Agonist activity [2]: 0; Agonist activity [3]: 0; Selectivity index [4]: > 233
7 | CCc1cc(S(=O)(=O)NCCc2ccc(OCC(=O)O)cc2)c2cc(C(C)C)ccc(OC)c1-2 | 120 µM | –
8 | CCCc1cc(S(=O)(=O)NCCc2ccc(OCC(=O)O)cc2)c2ccc(C(C)C)ccc1-2 | 50 µM | –
9 | CC(C)c1cc(S(=O)(=O)NCCc2ccc(OCC(=O)O)cc2)c2cccccc1-2 | 160 µM | –
10 | CC(C)c1ccc2c(C(=O)O)cc(-c3cccc(CCNS(=O)(=O)c4ccccc4)c3)c-2cc1 | 0.14 µM | –
11 | CC(C)c1ccc2c(CCCCNS(=O)(=O)c3ccc(Cl)cc3)cc(C(=O)O)c-2cc1 | 0.0053 µM | Selectivity index [5]: > 667
12 | CC(C)c1ccc2c(CCCNS(=O)(=O)c3ccccc3)cc(C(=O)O)c-2cc1 | 4.8 µM | –
13 | O=C(O)c1cc(CCNS(=O)(=O)c2ccccc2)c2cccccc1-2 | 21 µM | –
14 | O=C(O)c1cc(CCCCCNS(=O)(=O)c2ccccc2)c2cccccc1-2 | 0.84 µM | –
15 | CCc1cc(S(=O)(=O)NCCc2ccc(OCC(=O)O)cc2)c2ccc(C(C)C)ccc1-2 | 65 µM | –
16 | CC(C)c1ccc2c(/C=C/C(=O)O)cc(CCCCNS(=O)(=O)c3ccccc3)c-2cc1 | 21 µM | –
17 | CC(C)c1ccc2c(CCCCNS(=O)(=O)c3ccccc3)cc(C(=O)O)c-2cc1 | 0.07 µM | Selectivity index [5]: > 63
18 | Cc1cc(S(=O)(=O)NCCc2ccc(OCC(=O)O)cc2)c2ccc(C(C)C)ccc1-2 | 84 µM | –
19 | O=C(O)c1cc(CCCCCCCNS(=O)(=O)c2ccccc2)c2cccccc1-2 | 0.018 µM | –
20 | CC(C)c1ccc2c(CCCCNS(=O)(=O)c3ccccc3)cc(CC(=O)O)c-2cc1 | 0.3 µM | –
21 | CC(C)c1ccc2c(CCCCNS(=O)(=O)c3cccc(C(F)(F)F)c3)cc(C(=O)O)c-2cc1 | 1.6 µM | –
22 | CC(C)c1cccc2c(CCCCCNS(=O)(=O)c3ccccc3)cc(C(=O)O)c-2c1 | 2.6 µM | –
23 | CC(C)c1ccc2c(CC/C=C/CCNS(=O)(=O)c3ccccc3)cc(C(=O)O)c-2cc1 (stereo in doubt; 39) | – | IC50 [1]: 0.052 µM
24 | O=C(O)COc1ccc(CCNS(=O)(=O)c2ccccc2)cc1 [SULOTROBAN] | 1.5 µM | Selectivity index [5]: 5

Row | SMILES | IC50 [1, 9] | further results
25 | O=C(O)c1cc(CCCCCCNS(=O)(=O)c2ccccc2)c2cccccc1-2 | 0.14 µM | –
26 | CCCCc1cc(S(=O)(=O)NCCc2ccc(OCC(=O)O)cc2)c2cc(C(C)C)cccc1-2 | 32 µM | –
27 | CC(C)c1ccc2c(CCCCNS(=O)(=O)c3ccc(Cl)cc3)cc(S(=O)(=O)[O-])c-2cc1.[Na+] | 0.0009 µM | IC50 [6]: > 100 µM; Agonist activity [2]: 0; Agonist activity [3]: 0; IC50 [7]: 0.014 µM; Selectivity index [4]: 378
28 | CCCCc1cc(S(=O)(=O)NCCc2ccc(OCC(=O)O)cc2)c2cccccc1-2 | 55 µM | –
29 | CC(C)c1cccc2c(CCCCNS(=O)(=O)c3ccccc3)cc(C(=O)O)c-2c1 | 3.1 µM | –
30 | O=C(O)c1cc(CCCNS(=O)(=O)c2ccccc2)c2cccccc1-2 | 4.8 µM | –
31 | CC(C)c1cccc2c(CCCCCCCNS(=O)(=O)c3ccccc3)cc(C(=O)O)c-2c1 | 0.93 µM | –
32 | CCc1cc(S(=O)(=O)NCCc2ccc(OCC(=O)O)cc2)c2ccccc(OC)c1-2 | 110 µM | –
33 | CC(C)c1ccc2c(CCCCNS(=O)(=O)c3ccc(F)cc3)cc(C(=O)O)c-2cc1 | 1.1 µM | –
34 | CC(C)c1ccc2c(CCNS(=O)(=O)c3ccccc3)cc(C(=O)O)c-2cc1 | 60 µM | –
35 | CC(C)c1ccc2c(CCCCCCCNS(=O)(=O)c3ccccc3)cc(C(=O)O)c-2cc1 | 0.12 µM | –
36 | CC(C)c1ccc2c(CCCCCNS(=O)(=O)c3ccccc3)cc(C(=O)O)c-2cc1 | 0.12 µM | –
37 | CCc1cc(S(=O)(=O)NCCc2ccc(OCC(=O)O)cc2)c2cc(C(C)C)cccc1-2 | 56 µM | –
38 | COc1ccc(S(=O)(=O)NCCCCc2cc(S(=O)(=O)[O-])c3ccc(C(C)C)ccc2-3)cc1.[Na+] | – | IC50 [6]: > 100 µM; Agonist activity [2]: 0; Agonist activity [3]: 0; IC50 [8]: 0.0032 µM; Selectivity index [4]: 660
39 | CC(C)c1ccc2c(C(C)C)cc(S(=O)(=O)NCCc3ccc(OCC(=O)O)cc3)c-2cc1 | 25 µM | –
40 | CC(C)c1cccc2c(CCCNS(=O)(=O)c3ccccc3)cc(C(=O)O)c-2c1 | 7.4 µM | –
41 | CC(C)c1cccc2c(CCNS(=O)(=O)c3ccccc3)cc(C(=O)O)c-2c1 | 15 µM | –
42 | CCCc1cc(S(=O)(=O)NCCc2ccc(OCC(=O)O)cc2)c2cccccc1-2 | 77 µM | –
43 | CC(C)c1ccc2c(CCCCNS(=O)(=O)c3ccccc3)cc(S(=O)(=O)[O-])c-2cc1.[Na+] | 0.017 µM | Agonist activity [2]: 0; Agonist activity [3]: 0; Selectivity index [4]: > 91
44 | CCCCc1cc(S(=O)(=O)NCCc2ccc(OCC(=O)O)cc2)c2ccc(C(C)C)ccc1-2 | 19 µM | –
45 | O=C(O)c1cc(CCCCNS(=O)(=O)c2ccccc2)c2cccccc1-2 | 0.57 µM | –
46 | CC(C)c1cccc2c(CCCCCCNS(=O)(=O)c3ccccc3)cc(C(=O)O)c-2c1 | 0.92 µM | –
47 | Cc1cc(S(=O)(=O)NCCc2ccc(OCC(=O)O)cc2)c2cc(C(C)C)cccc1-2 | 120 µM | –
48 | Cc1cc(S(=O)(=O)NCCc2ccc(OCC(=O)O)cc2)c2cccccc1-2 | 190 µM | –
